Here are results for 1 compound from article PMC3134944 (Current Chemical Genomics, 2011).

The structures appear in SMILES notation.

For one experiment, the system named is purified his-GAPDHS. As to conditions: baculovirus/insect cell expressed his-GAPDHS ref 22; cited from earlier work.
Another experiment deals with GAPDH isozymes. Conditions: ref PMID: 12788228, PMID: 2353814; cited from earlier work.
Experiment [1] deals with recombinant human GST-GAPDHS (Homo sapiens, UniProt O14556). Description: GAPDHS dose response / IC50 determination. Format: biochemical. In a few lines:
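IC50 against GST-GAPDHS used the single-point assay conditions with two-fold serial dilutions in DMSO, giving 10 final concentrations from 80 µM to […]. Percent inhibition at each concentration was fitted to a four-parameter variable-slope equation for IC50 and Hill slope. Some runs included 0.01% Tween-20 (final). Ligand efficiency and binding efficiency index were calculated from IC50.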

Sequence of recombinant human GST-GAPDHS (O14556 69-408): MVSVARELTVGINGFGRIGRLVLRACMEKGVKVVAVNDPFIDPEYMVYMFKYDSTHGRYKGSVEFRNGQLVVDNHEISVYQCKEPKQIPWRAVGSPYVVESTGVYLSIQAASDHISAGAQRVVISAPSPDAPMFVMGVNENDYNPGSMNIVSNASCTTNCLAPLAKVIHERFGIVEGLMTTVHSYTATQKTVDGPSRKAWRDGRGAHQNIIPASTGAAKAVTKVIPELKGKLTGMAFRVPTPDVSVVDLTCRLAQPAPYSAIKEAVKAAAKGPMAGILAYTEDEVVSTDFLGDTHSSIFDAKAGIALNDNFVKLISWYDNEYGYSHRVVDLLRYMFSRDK

Consider `CC1=CC(=O)c2ccccc2C1=O` [Menadione], for which the “active in Prestwick screen against his-GAPDHS” value in the experiment on purified his-GAPDHS was “identified as actives”. In the experiment on GAPDH isozymes, the “inhibitor of GAPDH isozymes in vivo” value is given as “non-selective inhibitor”. The IC50 in experiment [1] (IC50, follow up, absence of Tween-20, dry powder, no detergent) came out at 47 µM; in experiment [1] (IC50 in the presence of 0.01% Tween-20, dry powder, 0.01% Tween-20), 53 µM.

What is called IC50 is the point on the concentration scale where inhibition reaches its midpoint.
